# Results of several laboratories.
# Each line is one published result; the experiments were not run side by side.
SMILES,target or system,assay,system,setting,quantity,result
COc1cccc(C=Nn2c(-c3ccccc3)nc3ccc(Cl)cc3c2=O)c1,LLC-PK1,"cell growth or viability, MTT",,72 h,IC50,177 µM
CC1(C)C[C@H]2[C@H]1CC[C@]1(C)CCC[C@@]2(n2cc(CNC(N)=O)nn2)C1,HT-29,"cell growth or viability, CCK-8",,10 µM,inhibition,< 50%
CC[C@H]1OC(=O)[C@H](C)[C@@H](O[C@H]2C[C@@](C)(OC)[C@@H](O)[C@H](C)O2)[C@H](C)[C@@H](O[C@@H]2O[C@H](C)C[C@H](N(C)C)[C@H]2O)[C@](C)(O)C[C@@H](C)/C(=N\OCOCCOC)[C@H](C)[C@@H](O)[C@]1(C)O,Streptococcus pneumoniae,microbial growth,PRSP,clinical isolate,MIC90,16 µg/mL
Cc1nc(Nc2ncc(C(=O)Nc3c(C)cccc3Cl)s2)cc(N2CC[C@H](O)C2)n1,U2932,"cell growth or viability, ATP luminescence",,"10 µM, 72 h",inhibition,58%
CC1(C)S[C@@H]2[C@H](NC(=O)[C@H](N)c3ccccc3)C(=O)N2[C@H]1C(=O)O,Streptococcus pneumoniae,microbial growth,,clinical isolate,MIC90,4 µg/mL
CCCS(=O)(=O)Oc1ccc(C=NNC(=O)CSc2nc3ccc(Cl)cc3c(=O)n2-c2ccccc2)cc1,Klebsiella pneumoniae,"microbial growth, well diffusion",,20 µg/mL,inhibition zone,3 mm
O=c1c2cc(Cl)ccc2nc(-c2ccccc2)n1N=Cc1ccc(Cl)c(Cl)c1,LLC-PK1,"cell growth or viability, MTT",,72 h,IC50,337 µM
CCCS(=O)(=O)Oc1ccc(C=NNC(=O)CSc2nc3c(C)cccc3c(=O)n2-c2ccccc2)cc1,Klebsiella pneumoniae,"microbial growth, well diffusion",,20 µg/mL,inhibition zone,3 mm
COc1ccc(-c2cn([C@@]34CCC[C@@](C)(CC[C@@H]5[C@@H]3CC5(C)C)C4)nn2)cc1,HT-29,"cell growth or viability, CCK-8",,50 µM,inhibition,44.8%
CN[C@H](CC(C)C)C(=O)N[C@H]1C(=O)N[C@@H](CC(N)=O)C(=O)N[C@H]2C(=O)N[C@H]3C(=O)N[C@H](C(=O)N[C@H](C(=O)O)c4cc(O)cc(O)c4-c4cc3ccc4O)[C@H](O)c3ccc(c(Cl)c3)Oc3cc2cc(c3O[C@@H]2O[C@H](CO)[C@@H](O)[C@H](O)[C@H]2O[C@H]2C[C@](C)(N)[C@H](O)[C@H](C)O2)Oc2ccc(cc2Cl)[C@H]1O,Streptococcus pneumoniae,"microbial growth, agar dilution",ATCC49619,,MIC,0.5 µg/mL
COc1cc(C=NNC(=O)CSc2nc3c(C)cccc3c(=O)n2-c2ccccc2)ccc1OS(C)(=O)=O,Klebsiella pneumoniae,"microbial growth, well diffusion",,20 µg/mL,inhibition zone,3 mm
CC(C)(O/N=C(\C(=O)N[C@@H]1C(=O)N2C(C(=O)[O-])=C(C[n+]3ccccc3)CS[C@H]12)c1csc(N)n1)C(=O)O,Klebsiella pneumoniae,"microbial growth, broth dilution",ATCC43816,,MIC,< 0.5 µg/mL
CC1(C)C[C@H]2[C@H]1CC[C@]1(C)CCC[C@@]2(NS(=O)(=O)C(C)(C)C)C1,HT-29,"cell growth or viability, CCK-8",,50 µM,inhibition,71.4%
Nc1ccc(S(=O)(=O)Nc2ncccn2)cc1,Klebsiella pneumoniae,"microbial growth, well diffusion",,20 µg/mL,inhibition zone,2 mm
O=c1oc2ccccc2c(Nc2ccccc2)c1I,Klebsiella pneumoniae,"microbial growth, broth dilution",,,MIC90,9 µg/mL
CC1(C)C[C@H]2[C@H]1CC[C@]1(C)CCC[C@@]2(n2cc(C(=O)O)nn2)C1,HT-29,"cell growth or viability, CCK-8",,50 µM,inhibition,32.3%
CC(=O)NC[C@H]1CN(c2ccc(N3CCOCC3)c(F)c2)C(=O)O1,Streptococcus pneumoniae,"microbial growth, agar dilution",ATCC49619,,MIC,0.5 µg/mL
CC1(C)C[C@H]2[C@H]1CC[C@]1(C)CCC[C@@]2(NS(=O)(=O)c2ccc(OC(F)(F)F)cc2)C1,HT-29,"cell growth or viability, CCK-8",,10 µM,inhibition,< 50%
CCCS(=O)(=O)Oc1ccc(C=NNC(=O)CSc2nc3c(C)cccc3c(=O)n2-c2ccccc2)cc1OC,Klebsiella pneumoniae,"microbial growth, well diffusion",,20 µg/mL,inhibition zone,2 mm
C=C[C@]1(C)C[C@@H](OC(=O)CS[C@@H]2C[C@H]3CC[C@@H](C2)N3C)[C@]2(C)[C@H](C)CC[C@]3(CCC(=O)[C@H]32)[C@@H](C)[C@@H]1O,Streptococcus pneumoniae,microbial growth,PRSP,clinical isolate,MIC90,0.0312 µg/mL
COc1ccc(C=NNC(=O)CSc2nc3ccc(Cl)cc3c(=O)n2-c2ccccc2)cc1OS(C)(=O)=O,Klebsiella pneumoniae,"microbial growth, well diffusion",,20 µg/mL,inhibition zone,3 mm
CC1(C)C[C@H]2[C@H]1CC[C@]1(C)CCC[C@@]2(n2cc(C(=O)NC3CCNCC3)nn2)C1,HT-29,"cell growth or viability, CCK-8",,50 µM,inhibition,74.4%
CS(=O)(=O)Oc1ccc(C=NNC(=O)CSc2nc3ccc(Cl)cc3c(=O)n2-c2ccccc2)cc1,Klebsiella pneumoniae,"microbial growth, well diffusion",,20 µg/mL,inhibition zone,2 mm
CC1(C)C[C@H]2[C@H]1CC[C@]1(C)CCC[C@@]2(n2cc(CN3CCOCC3)nn2)C1,HT-29,"cell growth or viability, CCK-8",,10 µM,inhibition,< 50%
O=c1c2cc(Cl)ccc2nc(-c2ccccc2)n1N=Cc1cccc(O)c1,LLC-PK1,"cell growth or viability, MTT",,72 h,IC50,321 µM
CCCS(=O)(=O)Oc1ccc(C=NNC(=O)CSc2nc3ccc(Cl)cc3c(=O)n2-c2ccccc2)cc1OC,Klebsiella pneumoniae,"microbial growth, well diffusion",,20 µg/mL,inhibition zone,2 mm
CC1(C)C[C@H]2[C@H]1CC[C@]1(C)CCC[C@@]2(NS(=O)(=O)c2cc(Cl)cc(Cl)c2O)C1,HT-29,"cell growth or viability, CCK-8",,10 µM,inhibition,< 50%
